For one assay, the system named is Rattus norvegicus. Briefly: In vivo antiinflammatory activity after 3 hr of oral administration was determined using rat carrageenan induced paw edema model. It counts as functional. The following applies: read-out: ID50 (the source's name). Put shortly: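 Carrageenan-induced foot paw edema in rats, with the test compound and reference drugs given orally. Activity is expressed as ID50 in mg/kg.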

Assay [1] is described as follows: Percentage of nitric oxide released upon incubation in the presence of guinea pig serum in PBS pH 7.4, 37 degree C for 1.5 h. It counts as functional. Set-up: concentration or dose not given beside the values. Put shortly: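 Test compound (2.0 × 10-4 mmol) was incubated with 260 µL guinea pig serum in PBS at pH 7.4, 37 °C, for 1.5 h. Nitrite was determined by the Griess reaction. Release is given as percent of a theoretical maximum of 2 mol NO per mol compound, SEM, n = 3.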

The target of assay [2] is T1, Prostaglandin G/H synthase 1 (Ovis aries, UniProt P05979).
T1 sequence (P05979 whole entry): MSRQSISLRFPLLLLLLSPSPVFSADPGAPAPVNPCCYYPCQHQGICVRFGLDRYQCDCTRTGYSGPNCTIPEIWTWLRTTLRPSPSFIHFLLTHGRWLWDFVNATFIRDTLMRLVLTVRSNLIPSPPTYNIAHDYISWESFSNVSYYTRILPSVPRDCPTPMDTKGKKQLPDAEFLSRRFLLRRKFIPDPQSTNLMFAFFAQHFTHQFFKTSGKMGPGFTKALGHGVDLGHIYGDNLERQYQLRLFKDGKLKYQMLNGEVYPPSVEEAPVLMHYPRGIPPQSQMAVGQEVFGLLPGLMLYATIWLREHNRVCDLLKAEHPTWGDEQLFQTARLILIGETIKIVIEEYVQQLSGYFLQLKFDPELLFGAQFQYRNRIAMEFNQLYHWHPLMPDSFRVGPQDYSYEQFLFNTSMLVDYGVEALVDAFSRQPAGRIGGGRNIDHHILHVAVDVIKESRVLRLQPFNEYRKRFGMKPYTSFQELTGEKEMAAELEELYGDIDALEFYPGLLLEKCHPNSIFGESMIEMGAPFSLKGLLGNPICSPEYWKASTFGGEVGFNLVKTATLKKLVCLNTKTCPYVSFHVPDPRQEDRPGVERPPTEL
Briefly: In vitro inhibitory concentration against COX-1 enzyme.

The nature of assay [3]: Percentage of nitric oxide released by the compound when incubated in phosphate buffer solution at pH 7.4, 37 degree C for 1.5 h. It counts as functional. Put shortly:
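The compound was incubated in PBS at pH 7.4 and 37 °C for 1.5 h. Nitric oxide was quantified as nitrite by the Griess reaction. Release is expressed as percent of a theoretical maximum of 2 mol NO per mol compound, SEM, n = 3.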

Assay [4] is described as follows: Percentage of nitric oxide released upon incubation in the presence of pig liver esterase in phosphate buffer solution at pH 7.4, 37 degree C for 1.5 h. It counts as functional. Put shortly:
(§1)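 Pig liver esterase was added at 2 equiv (1 mol compound : 2 mol esterase) in PBS at pH 7.4, 37 °C, 1.5 h. Nitrite from NO was measured by the Griess reaction. Release is given as percent of a theoretical 2 mol NO per mol compound, SEM, n = 3.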

Assay [5] can be described thus: Percentage of nitric oxide released by the compound when incubated in the presence of pig liver esterase in phosphate buffer solution at pH 7.4, 37 degree C for 1.5 h. It counts as functional. The gist of the method: as §1

As usually defined, the pIC50 is the IC50 on a negative log10 scale, so that one unit is a factor of ten.

The structures appear in SMILES notation. pIC50: −log10 of the molar value.

In the case of `CC(=O)Oc1ccccc1C(=O)OCO/N=[N+](\[O-])N(C)C`, the ED50 in the assay on Rattus norvegicus came out at 151 mg/kg. The Activity in assay [1] worked out at 81.6%; in assay [3] it was 15.4%; in assay [4], 19.1%. Besides, the pIC50 in assay [2] is less than 4.00.
The matching figures for `CC(C)Cc1ccc(C(C)C(=O)OCO/N=[N+](\[O-])N(C)C)cc1` (centres undefined): 62.3 mg/kg, 93.6%, 16.1%, 17.3% and less than 4.00.
As to `COc1ccc2c(c1)c(CC(=O)O)c(C)n2C(=O)c1ccc(Cl)cc1` [INDOMETHACIN], the ED50 in the assay with Rattus norvegicus turned out to be 4.2 mg/kg.
For `CC(C)Cc1ccc(C(C)C(=O)OCO/N=[N+](\[O-])N2CCCC2)cc1` (centres undefined), in the assay on Rattus norvegicus, the ED50 is 66.8 mg/kg. The Activity in assay [1] was 89.2%; in assay [3], 14.9%; in assay [4], 16.3%. In addition, the pIC50 in assay [2] was less than 4.00.
On to `CN(C)/[N+]([O-])=N/O`, for which the Activity in assay [3] is 95.2%.
As to `COc1ccc2c(c1)c(CC(=O)OCO/N=[N+](\[O-])N(C)C)c(C)n2C(=O)c1ccc(Cl)cc1`, the ED50 in the assay with Rattus norvegicus turned out to be 5.9 mg/kg. The Activity was found to be 86.3% in assay [1], 14.3% in assay [3] and 16.9% in assay [4]. The molecule also showed a pIC50 in assay [2] of less than 4.00.
`CC(=O)Oc1ccccc1C(=O)OCO/N=[N+](\[O-])N1CCCC1`: in the assay with Rattus norvegicus, the ED50 came to 182 mg/kg. The Activity is 88.9% in assay [1], 18.5% in assay [5] and 14.8% in assay [3]. Also, in assay [2], the pIC50 was less than 4.00.
On to `[O-]/[N+](=N\O)N1CCCC1`, for which, in assay [3], the Activity stood at 94%.
As for `CC(C)Cc1ccc(C(C)C(=O)O)cc1` (centres undefined) [IBUPROFEN], the ED50 in the assay with Rattus norvegicus came to 67.4 mg/kg.
With `COc1ccc2c(c1)c(CC(=O)OCO/N=[N+](\[O-])N1CCCC1)c(C)n2C(=O)c1ccc(Cl)cc1`, the ED50 in the assay on Rattus norvegicus stood at 10.7 mg/kg. In addition, the Activity in assay [1] stood at 89.1%; in assay [3] it was 15.1%; in assay [4], 16.3%. Besides, the negative logarithm of the IC50 (pIC50) in assay [2] was less than 4.00.

These data come from ChEMBL document CHEMBL1144450 (J Med Chem, 2005).
